# MrgX1 ag – agonists of human MrgX1 receptor; Q96LB2; MrgX1-HEK293 cells, Fluo-4 calcium fluorescence, agonist mode; active compounds read high; B-score at 10 µM; 310,000 compounds, 0.44% hits;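 active = calcium response B-score plate-corrected fluorescence ratio at least 3 library SD, with starting fluorescence B-score inside 5 SD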
# Target sequence (Q96LB2 whole entry, looked up): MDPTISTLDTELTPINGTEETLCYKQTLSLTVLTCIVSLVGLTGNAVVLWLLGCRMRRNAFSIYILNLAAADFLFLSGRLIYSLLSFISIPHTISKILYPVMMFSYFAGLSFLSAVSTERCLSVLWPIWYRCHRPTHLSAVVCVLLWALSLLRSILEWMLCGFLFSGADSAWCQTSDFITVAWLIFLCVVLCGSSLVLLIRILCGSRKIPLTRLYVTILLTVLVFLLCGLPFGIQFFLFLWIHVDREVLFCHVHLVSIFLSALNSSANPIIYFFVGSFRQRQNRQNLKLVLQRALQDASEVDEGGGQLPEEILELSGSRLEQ
#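 Test system: HEK293 cells stably expressing human MrgX1 receptor; Input: fifteen thousand cells per well; Dosing: compound delivered in addition one of three; Schedule: overnight seeding, then 1 h dark dye loading; Technique: Fluo-4 NW calcium fluorescence; Measure: B-scored fluorescence response ratio; Controls: positive and negative controls per plate.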
# MrgX1 PAM – allosterically activates human MrgX1 receptor signaling; Q96LB2; MrgX1-HEK293, Fluo-4 calcium flux, FDSS; active compounds read high; B-score at 10 µM; 310,000 compounds, 0.63% hits; AID 588675;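 active = plate-corrected calcium response at least 3 library SD above typical, normal starting fluorescence, not activating the receptor alone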;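 also: compound read alongside a low EC10 to EC30 dose of BAM8-22 agonist; peak minus trough fluorescence over baseline measured at the second addition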
# RGS4 block – human RGS4 inhibition. P49798. HEK293 M3R/RGS4 inducible, Fluo-4 calcium flux; active compounds read high; triggered by carbachol at its EC20. B-score at 10 µM. 310,000 compounds, 0.45% hits;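 active = B-score, a plate-corrected calcium signal, over three deviations above library mean, with baseline fluorescence within five deviations of library mean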;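 also: RGS4 expression induced by doxycycline in cells with stable M3 receptor; B-score is computed from the integrated fluorescence ratio over baseline after carbachol; higher B-score means a larger calcium signal and so more RGS4 inhibition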
# RGS4 pot – potentiators or activators of RGS4. B-score at 10 µM. AID 463111. 310,000 compounds, 0.92% hits. HEK293 M3R/inducible RGS4, carbachol calcium flux Fluo4; active compounds read low;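 active = B-score of the integrated calcium signal more than 4 SD below the library mean, with starting fluorescence not abnormally high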;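 also: negative B-score means reduced calcium response which marks RGS4 activation or potentiation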
#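 Detection: kinetic calcium fluorescence imaging with Fluo4-AM dye, 2 µM / Material: HEK293 cells with stable M3R and inducible RGS4 / Schedule: recording 10 s baseline at 1 Hz, 100 s post-agonist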
# MrgX1 antagonist – blocks BAM8-22 activation of human MrgX1 receptor; Q96LB2; MRGX1-HEK293 calcium flux, Fluo-4, BAM8-22 antagonism; active compounds read low; B-score at 10 µM; 310,000 compounds, 1.3% hits; AID 588676;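 active = calcium-response B-score plate-corrected more than 3 library SD below zero, starting fluorescence within 5 deviations, no agonist response on first addition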;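 also: peak minus trough fluorescence over baseline after final BAM8-22 challenge near maximal dose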
# Active calls of the source: *; i = inactive; . = not tested or not shown. In the library only some 3.5% were active in any assay of this set; here they are far more common.
SMILES,MrgX1 ag,MrgX1 PAM,RGS4 block,RGS4 pot,MrgX1 antagonist
COc1ccc(NC(=S)NCCN2CCC(C)CC2)cc1Cl,i,i,i,i,i
CC1=C(C)/C(=N\OS(=O)(=O)c2ccccc2)C=CC1=O,33*,i,i,i,i
CC(=O)N1N=C(c2ccncc2)CC1c1ccccc1O (stereo not given),i,i,i,i,-7.5*
N#Cc1ccccc1CN1C(=O)NC(Cc2c[nH]c3ccccc23)C1=O (stereo not given),i,i,i,i,i
C/C(=N\N1CCN(Cc2ccc(Cl)cc2)CC1)c1ccc([N+](=O)[O-])cc1,i,i,i,i,i
COc1ccc(-n2c(-c3ccc(Cl)cc3)c[n+]3c2CCc2ccccc2-3)cc1,i,i,i,i,i
O=c1c(Cl)c(N2CCOCC2)cnn1-c1nc2ccccc2[nH]1,i,i,i,i,-7.1*
COc1ccc(-c2csc3ncnc(NCCCO)c23)cc1,33*,i,i,i,i
Cn1c(-c2cccc([N+](=O)[O-])c2)cnc1NCc1cccc([N+](=O)[O-])c1,i,i,i,i,i
COc1cccc(CN2CCNC(=O)C2CC(=O)N(C)CC2CCOCC2)c1OC (stereo not given),i,i,i,i,i
COc1cccc(-c2ccc3nnc(SCC(=O)N4CCOCC4)n3n2)c1,i,i,i,i,i
CC(=O)N(C1=C(Cl)C(=O)c2ccccc2C1=O)C1CCCCC1,i,i,i,i,-9.6*
CC(=O)c1cccc(OCC(O)CNCCOc2ccc(C)cc2)c1 (stereo not given),i,i,i,i,i
COc1ccc(CCN2C(=NC(=O)CC(C)C)SC3CS(=O)(=O)CC32)cc1 (stereo not given),i,i,i,i,i
CCC(=O)N1CCc2cc(S(=O)(=O)N(C)c3ccc(Br)cc3)ccc21,.,.,i,i,.
Cn1c(C(=O)Nc2ccc3c(c2)OCCO3)cc2c(=O)n(C)c3ccccc3c21,i,i,i,-7.2*,i
C=CCOc1ccc(CNCCc2ccc(S(N)(=O)=O)cc2)cc1,i,i,i,-7.4*,i
CCOC(=O)C1CCCN(C(=O)c2cc(S(=O)(=O)N3CCCCC3)ccc2Cl)C1 (stereo not given),i,i,i,i,i
Cc1ccc(S(=O)(=O)N(C)C)cc1NC(=O)C(C)N(C)CCOc1ccc(Cl)cc1 (stereo not given),i,i,i,i,i
O=C(NNC(=O)C1CC1c1ccccc1)Nc1cccc(Cl)c1 (stereo not given),i,i,i,i,-5.4*
Cc1cc(C)c(C#N)c(SCc2c(F)cccc2[N+](=O)[O-])n1,i,i,i,i,-5.7*
COC(=O)CN1C(=O)N/C(=C/c2ccc(OC)cc2)C1=O,43*,i,i,i,i
CCN1C(=O)/C(=C\N2CCCCCC2)SC1=S,i,i,i,-8.3*,i
CC(=O)N1CCSc2ccc(S(=O)(=O)NCCc3cccc(C)c3)cc21,i,i,i,i,i
CC(OC(=O)c1nn(C)c(=O)c2ccccc12)C(=O)NC1CCCCC1C (stereo not given),i,i,i,i,i
SMILES,MrgX1 ag,MrgX1 PAM,RGS4 block,RGS4 pot,MrgX1 antagonist
CCCc1ccc2oc(C(=O)N(Cc3nccn3C)C(C)C)c(C)c2c1,i,i,i,i,i
Cc1ccc(C2C(C#N)=C(N)Oc3n[nH]c(-c4ccccc4)c32)o1 (stereo not given),50*,i,i,i,i
O=C(CN1CCCCC1)Nc1cccc(Cl)c1,i,i,i,i,i
CCCCCCCCNC(=O)c1ccc(C)cc1,32*,i,i,i,i
CC(=O)NC(CC(=O)N1CCCC1)c1ccccc1 (stereo not given),i,i,i,i,-5.3*
O=C(Cc1ccc(Cl)cc1)N1CCN(C(=O)c2ccco2)CC1,i,i,i,i,i
CCOC(=O)C1CCN(C(=O)CCCOc2ccccc2)CC1,i,i,i,i,i

# Compound activity from PubChem BioAssay.
